ChEMBL document CHEMBL1153955, “Indolylarylsulfones bearing natural and unnatural amino acids. Discovery of potent inhibitors of HIV-1 non-nucleoside wild type and resistant mutant strains reverse transcriptase and coxsackie B4 virus” (J Med Chem, 2009)

Legend:
[1] = tested on: Respiratory syncytial virus; assay: Antiviral activity against RSV Long in human HeLa cells assessed as protection against virus-induced cytopathicity; type: functional, organism-based
How it was run: (§1)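 Confluent cell monolayers inoculated with 100 CCID₅₀ virus. After 1-2 h adsorption, residual virus removed and cultures incubated with varying compound concentrations. Cytopathicity scored once it reached completion in untreated infected controls. EC₅₀ = dose reducing virus-induced cytopathogenicity by 50%.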

[2] = tested on: Vesicular stomatitis virus; assay: Antiviral activity against VSV in human HeLa cells assessed as protection against virus-induced cytopathicity; type: functional, organism-based
[3] = tested on: Human immunodeficiency virus 1; assay: Antiviral activity against HIV1 3B in human CEM cells assessed as protection against virus-induced cytopathicity after 4 days; type: functional, organism-based; settings: Human immunodeficiency virus 1, 3B, CCRF-CEM, 96 h
How it was run: (§2)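 CEM cells (~3 × 10⁵ cells/mL) infected with ~100 CCID₅₀ per mL of HIV-1 (IIIB) or HIV-2 (ROD), then seeded into wells containing compound dilutions. After 4 days at 37 °C, syncytium (giant cell) formation was examined microscopically. EC₅₀ = concentration protecting CEM cells from HIV cytopathicity by 50%.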

[4] = tested on: Human immunodeficiency virus 2; assay: Antiviral activity against HIV2 ROD in human CEM cells assessed as protection against virus-induced cytopathicity after 4 days; type: functional, organism-based; settings: Human immunodeficiency virus 2, ROD, CCRF-CEM, 96 h; how it was run: as §2
L1210 = assay: Antiproliferative activity against mouse L1210 cells after 2 days; type: cell-based; settings: L1210, 48 h
How it was run: (§3)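 Cells seeded at 5 × 10⁴ to 7.5 × 10⁴ cells/200 µL with or without serial compound dilutions; incubated at 37 °C for 2 days (L1210) or 3 days (Molt4/C8, CEM). Cell numbers counted with a Coulter counter. CC₅₀ = concentration reducing proliferation by 50% versus untreated controls, read from plots of cell number (% of control) against concentration. Means of at least two independent experiments.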

[5] = Antiproliferative activity against human Molt4/C8 cells after 3 days; type: cell-based; settings: MOLT-4, 72 h; how it was run: as §3
CCRF-CEM = assay: Antiproliferative activity against human CEM cells after 3 days; type: cell-based; settings: 72 h; how it was run: as §3
[6] = biological target: Human immunodeficiency virus type 1 reverse transcriptase (Human immunodeficiency virus 1, UniProt Q72547); assay: Inhibition of HIV1 reverse transcriptase p66/p51; settings: read-out: IC50
[7] = biological target: Human immunodeficiency virus type 1 reverse transcriptase (Human immunodeficiency virus 1, UniProt Q72547, L100I); assay: Inhibition of HIV1 reverse transcriptase p66/p51 L100I mutant; settings: read-out: IC50
How it was run: (§4)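 Substrate was 0.5 µg poly(rA)/oligo(dT) 10:1 (0.3 µM 3′-OH ends) with 10 µM [³H]dTTP, at 37 °C. Acid-precipitable radioactivity was counted on GF/C filters after TCA washes.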

[8] = biological target: Human immunodeficiency virus type 1 reverse transcriptase (Human immunodeficiency virus 1, UniProt Q72547, K103N); assay: Inhibition of HIV1 reverse transcriptase p66/p51 K103N mutant; settings: read-out: IC50; how it was run: as §4
[9] = biological target: Human immunodeficiency virus type 1 reverse transcriptase (Human immunodeficiency virus 1, UniProt Q72547, Y181I); assay: Inhibition of HIV1 reverse transcriptase p66/p51 Y181I mutant; settings: read-out: IC50; how it was run: as §4
[10] = Cytotoxicity against human HeLa cells assessed as drug level causing microscopically detectable alteration of normal cell morphology after 3 days; type: cell-based
How it was run: (§5)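 Serial compound dilutions added to confluent HeLa or Vero monolayers. MCC = minimum concentration causing microscopically detectable alteration of cell morphology after 3 days of incubation.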

[11] = Cytotoxicity against african green monkey Vero cells assessed as drug level causing microscopically detectable alteration of normal cell morphology after 3 days; type: cell-based; settings: chlorocebus sabaeus; how it was run: as §5
Coxsackievirus B4 [12] = assay: Antiviral activity against Coxsackievirus B4 in human HeLa cells assessed as protection against virus-induced cytopathicity; type: functional, organism-based; settings: Enterovirus B; how it was run: as §1
Coxsackievirus B4 [13] = assay: Antiviral activity against Coxsackievirus B4 in african green monkey Vero cells assessed as protection against virus-induced cytopathicity; type: functional, organism-based; settings: Enterovirus B; how it was run: as §1
Human respirovirus 3 = assay: Antiviral activity against Parainfluenza virus type 3 in african green monkey Vero cells assessed as protection against virus-induced cytopathicity; type: functional, organism-based; settings: Human respirovirus 3, Vero; how it was run: as §1
[14] = tested on: Mammalian orthoreovirus 1; assay: Antiviral activity against Reovirus 1 in african green monkey Vero cells assessed as protection against virus-induced cytopathicity; type: functional, organism-based; settings: Mammalian orthoreovirus 1, Vero; how it was run: as §1
Sindbis virus = assay: Antiviral activity against Sindbis virus in african green monkey Vero cells assessed as protection against virus-induced cytopathicity; type: functional, organism-based; how it was run: as §1
Punta Toro virus = assay: Antiviral activity against Punta Toro virus in african green monkey Vero cells assessed as protection against virus-induced cytopathicity; type: functional, organism-based; how it was run: as §1
[15] = Cytotoxicity against human HEL cells assessed as drug level causing microscopically detectable alteration of normal cell morphology after 3 days; type: cell-based
Human alphaherpesvirus 1 [16] = assay: Antiviral activity against HSV1 KOS in human HEL cells assessed as protection against virus-induced cytopathicity; type: functional, organism-based; settings: Human alphaherpesvirus 1, KOS
Human alphaherpesvirus 2 = assay: Antiviral activity against HSV2 G in human HEL cells assessed as protection against virus-induced cytopathicity; type: functional, organism-based; settings: Human alphaherpesvirus 2, strain G; how it was run: as §1
Vaccinia virus = assay: Antiviral activity against Vaccinia virus Lederle in human HEL cells assessed as protection against virus-induced cytopathicity; type: functional, organism-based; settings: Orthopoxvirus vaccinia
[17] = tested on: Vesicular stomatitis virus; assay: Antiviral activity against VSV in human HEL cells assessed as protection against virus-induced cytopathicity; type: functional, organism-based
Human alphaherpesvirus 1 [18] = assay: Antiviral activity against thymidine kinase deficient and acyclovir resistant HSV1 KOS in human HEL cells assessed as protection against virus-induced cytopathicity; type: functional, organism-based; settings: Human alphaherpesvirus 1, KOS
[19] = Cytotoxicity against MDCK cells assessed as drug level causing microscopically detectable alteration of normal cell morphology; type: cell-based, Canis lupus familiaris; settings: dog
[20] = Cytotoxicity against MDCK cells by MTS assay; type: cell-based, Canis lupus familiaris; settings: dog
Influenza A virus [21] = assay: Antiviral activity against influenza H1N1 virus in MDCK cells assessed as reduction of virus-induced cytopathicity by visual cytopathic effect scoring method; type: functional, organism-based
Influenza A virus [22] = assay: Antiviral activity against influenza H1N1 virus in MDCK cells assessed as reduction of virus-induced cytopathicity by MTS method; type: functional, organism-based; settings: Influenza A virus, H1N1, MDCK
Influenza A virus H3N2 [23] = assay: Antiviral activity against influenza H3N2 virus in MDCK cells assessed as reduction of virus-induced cytopathicity by visual cytopathic effect scoring method; type: functional, organism-based
Influenza A virus H3N2 [24] = assay: Antiviral activity against influenza H3N2 virus in MDCK cells assessed as reduction of virus-induced cytopathicity by MTS method; type: functional, organism-based
Influenza B virus [25] = assay: Antiviral activity against influenza B virus in MDCK cells assessed as reduction of virus-induced cytopathicity by visual cytopathic effect scoring method; type: functional, organism-based
Influenza B virus [26] = assay: Antiviral activity against influenza B virus in MDCK cells assessed as reduction of virus-induced cytopathicity by MTS method; type: functional, organism-based
[27] = Cytotoxicity against feline CRFK cells by MTS assay; type: cell-based, Felis catus; settings: cat
Feline coronavirus = assay: Antiviral activity against Feline coronavirus in feline […] cells assessed as inhibition of virus-induced cytopathicity; type: functional, organism-based; settings: Alphacoronavirus 1
Felid alphaherpesvirus 1 = assay: Antiviral activity against Feline herpesvirus in feline […] cells assessed as inhibition of virus-induced cytopathicity; type: functional, organism-based

## Cc1cc(C)cc(S(=O)(=O)c2c(C(=O)NCCS(N)(=O)=O)[nH]c3ccc(Br)cc23)c1
[1]
  EC50: > 4 µM
[2]
  EC50: > 4 µM
[3]
  EC50: 0.001 µM
[4]
  EC50: > 10 µM
L1210
  IC50: 17 µM
[5]
  IC50: 11 µM
CCRF-CEM
  IC50: 14 µM
[6]
  IC50: 0.002 µM
[7]
  IC50: 0.013 µM
[8]
  IC50: 0.529 µM
[9]
  IC50: > 40 µM
[10]
  MCC at 72 h: 20 µM
[11]
  MCC at 72 h: ≥ 20 µM
Coxsackievirus B4 [12]
  EC50: ≥ 4 µM
Coxsackievirus B4 [13]
  EC50: 12 µM
Human respirovirus 3
  EC50: > 20 µM
[14]
  EC50: > 20 µM
Sindbis virus
  EC50: > 20 µM
Punta Toro virus
  EC50: > 20 µM
[15]
  MCC at 72 h: 20 µM
Human alphaherpesvirus 1 [16]
  EC50: > 4 µM
Human alphaherpesvirus 2
  EC50: > 4 µM
Vaccinia virus
  EC50: > 4 µM
[17]
  EC50: > 4 µM
Human alphaherpesvirus 1 [18]
  EC50: > 4 µM
[19]
  MCC: 4 µM
[20]
  CC50: 1.9 µM
Influenza A virus [21]
  EC50: > 800 µM
Influenza A virus [22]
  EC50: > 800 µM
Influenza A virus H3N2 [23]
  EC50: > 800 µM
Influenza A virus H3N2 [24]
  EC50: > 800 µM
Influenza B virus [25]
  EC50: > 800 µM
Influenza B virus [26]
  EC50: > 800 µM
[27]
  CC50: 11.9 µM
Feline coronavirus
  EC50: > 4 µM
Felid alphaherpesvirus 1
  EC50: > 4 µM

## Cc1cc(C)cc(S(=O)(=O)c2c(C(=O)NC(C)CS(N)(=O)=O)[nH]c3ccc([N+](=O)[O-])cc23)c1 (stereo not drawn)
[1]
  EC50: > 20 µM
[2]
  EC50: ≥ 20 µM
[3]
  EC50: 0.0042 µM
[4]
  EC50: > 10 µM
L1210
  IC50: 20 µM
[5]
  IC50: 11 µM
CCRF-CEM
  IC50: 15 µM
[6]
  IC50: 0.028 µM
[7]
  IC50: 0.364 µM
[8]
  IC50: 3.28 µM
[9]
  IC50: 26.2 µM
[10]
  MCC at 72 h: ≥ 20 µM
[11]
  MCC at 72 h: ≥ 20 µM
Coxsackievirus B4 [12]
  EC50: ≥ 20 µM
Coxsackievirus B4 [13]
  EC50: ≥ 20 µM
Human respirovirus 3
  EC50: > 20 µM
[14]
  EC50: > 20 µM
Sindbis virus
  EC50: > 20 µM
Punta Toro virus
  EC50: > 20 µM
[15]
  MCC at 72 h: ≥ 20 µM
Human alphaherpesvirus 1 [16]
  EC50: > 20 µM
Human alphaherpesvirus 2
  EC50: > 20 µM
Vaccinia virus
  EC50: > 20 µM
[17]
  EC50: > 20 µM
Human alphaherpesvirus 1 [18]
  EC50: > 20 µM
[19]
  MCC: 20 µM
[20]
  CC50: 9.8 µM
Influenza A virus [21]
  EC50: > 4 µM
Influenza A virus [22]
  EC50: > 4 µM
Influenza A virus H3N2 [23]
  EC50: > 4 µM
Influenza A virus H3N2 [24]
  EC50: > 4 µM
Influenza B virus [25]
  EC50: > 4 µM
Influenza B virus [26]
  EC50: > 4 µM
[27]
  CC50: 47.6 µM
Feline coronavirus
  EC50: > 20 µM
Felid alphaherpesvirus 1
  EC50: > 20 µM

## Cc1cc(C)cc(S(=O)(=O)c2c(C(=O)NCC(N)=O)[nH]c3ccc([N+](=O)[O-])cc23)c1
[1]
  EC50: > 100 µM
[2]
  EC50: > 100 µM
[3]
  EC50: 0.0024 µM
[4]
  EC50: > 50 µM
L1210
  IC50: > 500 µM
[5]
  IC50: > 500 µM
CCRF-CEM
  IC50: ≥ 500 µM
[6]
  IC50: 0.034 µM
[7]
  IC50: 0.206 µM
[8]
  IC50: 0.417 µM
[9]
  IC50: 2.91 µM
[10]
  MCC at 72 h: > 100 µM
[11]
  MCC at 72 h: > 100 µM
Coxsackievirus B4 [12]
  EC50: > 100 µM
Coxsackievirus B4 [13]
  EC50: > 100 µM
Human respirovirus 3
  EC50: > 100 µM
[14]
  EC50: > 100 µM
Sindbis virus
  EC50: > 100 µM
Punta Toro virus
  EC50: > 100 µM
[15]
  MCC at 72 h: 100 µM
Human alphaherpesvirus 1 [16]
  EC50: > 20 µM
Human alphaherpesvirus 2
  EC50: > 20 µM
Vaccinia virus
  EC50: > 20 µM
[17]
  EC50: > 20 µM
Human alphaherpesvirus 1 [18]
  EC50: > 20 µM
[19]
  MCC: 100 µM
[20]
  CC50: > 100 µM
Influenza A virus [21]
  EC50: > 20 µM
Influenza A virus [22]
  EC50: > 20 µM
Influenza A virus H3N2 [23]
  EC50: > 20 µM
Influenza A virus H3N2 [24]
  EC50: > 20 µM
Influenza B virus [25]
  EC50: > 20 µM
Influenza B virus [26]
  EC50: > 20 µM
[27]
  CC50: > 100 µM
Feline coronavirus
  EC50: > 100 µM
Felid alphaherpesvirus 1
  EC50: > 100 µM
